Experimental data as given in ChEMBL document CHEMBL2331463, “Probing functional diversity in pactamycin toward antibiotic, antitumor, and antiprotozoal activity” (Bioorg Med Chem, 2013).
≈ marks a conversion by molar mass, not a printed value.

Tests used:
[1] = test system: Plasmodium falciparum; assay: Antimalarial activity against Plasmodium falciparum D6 after 72 hrs by SYBR Green-based fluorescence assay; format: functional, organism-based; conditions: D6, 72 h
Outline: (§1)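 Drug stocks were made at 10 mM in sterile distilled water and serially diluted in culture medium. These were added in quadruplicate to asynchronous P. falciparum cultures at 0.2% parasitemia and 2% hematocrit, then incubated 72 h at 37 °C. Lysis buffer containing SYBR Green I was added, followed by 1 h at room temperature in the dark. Fluorescence was read at ex 497/em 520 nm, and IC50 was obtained by nonlinear regression of logistic dose-response curves.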

[2] = test system: Escherichia coli; assay: Antibacterial activity against Escherichia coli ATCC 25922 after 20 hrs by broth microdilution method; format: functional; conditions: ATCC 25922, 20 h
Outline: (§2)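 MIC determined by standard broth microdilution following CLSI recommendations (document M07-A8).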

[3] = test system: Plasmodium falciparum; assay: Antimalarial activity against Plasmodium falciparum 7G8 after 72 hrs by SYBR Green-based fluorescence assay; format: functional, organism-based; conditions: 7G8, 72 h; outline: as §1
[4] = test system: PC-3; assay: Cytotoxicity against human PC3 cells; format: functional, cell-based; conditions: for IC50: Homo sapiens, PC-3
[5] = test system: Staphylococcus aureus; assay: Antibacterial activity against Staphylococcus aureus ATCC 25923 after 20 hrs by broth microdilution method; format: functional; conditions: ATCC 25923, 20 h; outline: as §2
[6] = test system: Plasmodium falciparum; assay: Antimalarial activity against Plasmodium falciparum Dd2 after 72 hrs by SYBR Green-based fluorescence assay; format: functional, organism-based; conditions: Dd2, 72 h; outline: as §1
[7] = test system: WI-38; assay: Cytotoxicity against human WI38 cells; format: functional, cell-based; conditions: for IC50: Homo sapiens, WI-38
[8] = test system: Pseudomonas aeruginosa; assay: Antibacterial activity against Pseudomonas aeruginosa ATCC 27853 after 20 hrs by broth microdilution method; format: functional; conditions: ATCC 27853, 20 h; outline: as §2
[9] = test system: Acinetobacter baumannii; assay: Antibacterial activity against Acinetobacter baumannii clinical isolate after 20 hrs by broth microdilution method; format: functional; outline: as §2
[10] = test system: HCT-116; assay: Cytotoxicity against human HCT116 cells; format: functional, cell-based
[11] = Cytotoxicity against human MDA231 cells; format: functional, cell-based; conditions: MDA-MB-231
[12] = test system: Enterococcus faecalis; assay: Antibacterial activity against Enterococcus faecalis ATCC 29212 after 20 hrs by broth microdilution method; format: functional; conditions: ATCC 29212, 20 h; outline: as §2
[13] = test system: Klebsiella pneumoniae; assay: Antibacterial activity against Klebsiella pneumoniae ATCC 700603 after 20 hrs by broth microdilution method; format: functional; conditions: ATCC 700603, 20 h; outline: as §2

Row | IC50 [1] [nM] | MIC [2] [µg/mL] | IC50 [3] [nM] | MIC [5] [µg/mL] | IC50 [6] [nM] | MIC [8] [µg/mL] | MIC [9] [µg/mL] | MIC [12] [µg/mL] | MIC [13] [µg/mL] | Structure (SMILES) | IC50 [4] [nM] | IC50 [7] [nM] | IC50 [10] [nM] | IC50 [11] [nM] | inhibition (INH) [4] [%] | inhibition (INH) [7] [%]
1 | > 2500 | > 128 | 1600 | > 128 | 2000 | > 128 | > 128 | > 128 | > 128 | CC(=O)c1cccc(N[C@H]2[C@H](N)[C@@](NC(=O)N3CCCCC3)([C@H](C)O)[C@@](C)(O)[C@@]2(O)CO)c1 | > 1000 | > 1000 | > 1000 | > 1000 |  | 
2 | < 2.5 | 16 (≈ 28.6 µM) | 2.5 | 0.12 (≈ 0.215 µM) | < 2.5 | 128 (≈ 229 µM) | 16 (≈ 28.6 µM) | 128 (≈ 229 µM) | 32 (≈ 57.3 µM) | CC(=O)c1cccc(N[C@H]2[C@H](N)[C@@](NC(=O)N(C)C)([C@H](C)O)[C@@](C)(O)[C@@]2(O)COC(=O)c2c(C)cccc2O)c1 [PACTAMYCIN] | 240 | > 1000 | 70 | 500 |  | 
3 | < 2.5 | 4 (≈ 9.42 µM) | 2.5 | 2 (≈ 4.71 µM) | < 2.5 | 128 (≈ 302 µM) | 128 (≈ 302 µM) | 64 (≈ 151 µM) | 8 (≈ 18.8 µM) | CC(=O)c1cccc(N[C@H]2[C@H](N)[C@@](NC(=O)N(C)C)([C@H](C)O)[C@@](C)(O)[C@@]2(O)CO)c1 | 310 | > 1000 | 70 | 260 |  | 
4 | 6.5 | 8 (≈ 20 µM) | < 2.5 | 4 (≈ 9.99 µM) | 7.4 | > 128 | 64 (≈ 160 µM) | 128 (≈ 320 µM) | 32 (≈ 79.9 µM) | C[C@H](O)[C@]1(NC(=O)N(C)C)[C@@H](N)[C@H](Nc2cccc(F)c2)[C@](O)(CO)[C@]1(C)O | > 1000 | > 1000 | 190 | > 1000 | 35 | 34
5 | 6.7 | 16 (≈ 35.5 µM) | < 2.5 | 2 (≈ 4.44 µM) | 3.5 | > 128 | 64 (≈ 142 µM) | 64 (≈ 142 µM) | 128 (≈ 284 µM) | C[C@H](O)[C@]1(NC(=O)N(C)C)[C@@H](N)[C@H](Nc2cccc(C(F)(F)F)c2)[C@](O)(CO)[C@]1(C)O | 750 | > 1000 | 100 | 380 |  | 42
6 | > 2500 | > 128 | > 2500 | > 128 | > 2500 | > 128 | > 128 | > 128 | > 128 | CC(=O)c1cccc(N[C@H]2[C@H](N)[C@]3(NC(=O)O[C@H]3C)[C@@](C)(O)[C@@]2(O)CO)c1 | > 1000 | > 1000 | > 1000 | > 1000 |  | 
7 | > 2500 | > 128 | > 2500 | > 128 | > 2500 | > 128 | > 128 | > 128 | > 128 | CC(=O)c1cccc(N[C@H]2[C@H](N)[C@@](NC(=O)N3CCOCC3)([C@H](C)O)[C@@](C)(O)[C@@]2(O)CO)c1 | > 1000 | > 1000 | > 1000 | > 1000 |  | 
8 | 14.6 | 32 (≈ 83.7 µM) | 18.5 | 64 (≈ 167 µM) | 13.9 | > 128 | > 128 | > 128 | 64 (≈ 167 µM) | C[C@H](O)[C@]1(NC(=O)N(C)C)[C@@H](N)[C@H](Nc2ccccc2)[C@](O)(CO)[C@]1(C)O | > 1000 | > 1000 | 810 | > 1000 |  | 
9 | 9 | 64 (≈ 142 µM) | 10 | 8 (≈ 17.8 µM) | 9 | > 128 | > 128 | 128 (≈ 284 µM) | 128 (≈ 284 µM) | CC(=O)c1cccc(N[C@H]2[C@H](N)[C@@](NC(=O)N3CCCC3)([C@H](C)O)[C@@](C)(O)[C@@]2(O)CO)c1 | 150 | > 1000 | 90 | 120 |  | 
10 | 13.7 | 64 (≈ 155 µM) | 19.8 | 16 (≈ 38.8 µM) | 11.5 | > 128 | 128 (≈ 310 µM) | > 128 | > 128 | COc1cccc(N[C@H]2[C@H](N)[C@@](NC(=O)N(C)C)([C@H](C)O)[C@@](C)(O)[C@@]2(O)CO)c1 | > 1000 | > 1000 | 390 | > 1000 |  | 
11 | > 2500 | > 128 | > 2500 | > 128 | > 2500 | > 128 | > 128 | > 128 | > 128 | CC(=O)c1cccc(N[C@H]2[C@H](N)[C@]3(NC(=O)O[C@H]3C)[C@@](C)(O)[C@@]2(O)COC(=O)c2c(C)cccc2O)c1 [PACTAMYCATE] | > 1000 | > 1000 | > 1000 | > 1000 |  | 
12 | 29 | > 128 | 42 | 4 (≈ 8.84 µM) | 40 | > 128 | > 128 | 128 (≈ 283 µM) | > 128 | CCN(CC)C(=O)N[C@@]1([C@H](C)O)[C@@H](N)[C@H](Nc2cccc(C(C)=O)c2)[C@](O)(CO)[C@]1(C)O | 400 | > 1000 | 230 | 440 |  | 
